# Measured values as given in ChEMBL document CHEMBL1132545, “Synthesis and structure-activity relationships of new 1, 3-disubstituted cyclohexanes as structurally rigid leukotriene B(4) receptor antagonists” (J Med Chem, 1999).
# How the values were obtained:
# [1] = molecular target: Leukotriene B4 receptor (Homo sapiens, UniProt Q9NPC1+Q15722); assay: Inhibition of binding of [3H]LTB4 (1 nM) to intact human polymorphonuclear leukocytes (PMNs)
# Method in brief: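 Intact donor PMNs (10^6 cells) in Ca2+/Mg2+-free HBSS with 5 mM HEPES, incubated 20 min at 4 °C with 1 nM [3H]LTB4 (7.4 TBq/mmol), with or without competitors at various concentrations. Bound label measured by filtration. […] Screening at 10 μM.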
# [2] = (§1) Inhibition of LTB4 induced chemotaxis of isolated human PMNs; assay type: functional
# Method in brief: (§2)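 Human PMNs from healthy donors' heparinized blood, isolated by dextran sedimentation, Ficoll and hypotonic lysis. Cells labeled with 51Cr (1 μCi/10^6 cells, 1 h, 37 °C), resuspended at 10^7 cells/mL in Hank's buffer with 1% BSA. LTB4 plus competitors in lower Boyden–Keller chamber, two 3 μm cellulose nitrate filters, 150 min at 37 °C, 5% CO2. Lower-filter radioactivity counted, expressed as percent of control. pKB from n experiments.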
# [3] = species on record: Homo sapiens; assay: as §1; assay type: functional; method in brief: as §2
Compound,IC50 [1] [µM],pKB [2],pKB [3]
CN(C)C(=O)C[C@]1(O)CCC[C@H](/C=C/[C@H](O)CCCCc2ccccc2)C1,> 10,,
O=C([O-])C[C@]1(O)CCC[C@H](CCC(O)CCCCc2ccccc2)C1.[Na+] (some centres undefined),5.3,,
CN(C)OC(=O)/C=C1/CCC[C@@H](/C=C/C(O)CCCCc2ccccc2)C1 (some centres undefined),1,,
CC(=O)OC(/C=C/[C@H]1CCC/C(=C/C(=O)N(C)C)C1)CCCCc1ccccc1 (some centres undefined),> 10,,
O=C([O-])/C=C1/CCC[C@H](/C=C/C(O)CCCCc2ccccc2)C1.[Na+] (stereo in doubt; form 1),> 10,,
O=C([O-])/C=C1/CCC[C@H](/C=C/C(O)CCCCc2ccccc2)C1.[Na+] (stereo in doubt; 10a),> 10,,
CN(C)C(=O)C[C@]1(O)CCC[C@H](/C=C/C(F)CCCCc2ccccc2)C1 (stereo in doubt; 16 a),2,,
CN(C)C(=O)C[C@]1(O)CCC[C@H](/C=C/C(C)(O)CCCCc2ccccc2)C1 (stereo in doubt; form 1),4.5,,
CN(C)C(=O)C[C@]1(O)CCC[C@H](/C=C/[C@@H](O)CCCCc2ccccc2)C1,0.04,7.5,
CN(C)C(=O)C[C@]1(O)CCC[C@H](/C=C/C(C)(O)CCCCc2ccccc2)C1 (stereo in doubt; form 2),> 10,,
O=C([O-])/C=C1/CCC[C@H](/C=C/C(O)CCCCc2ccccc2)C1.[Na+] (stereo in doubt; form 2),0.5,,
O=C([O-])C[C@]1(O)CCC[C@H](/C=C/C(O)(CCCCc2ccccc2)CC(=O)O)C1.[Na+] (some centres undefined),> 10,,
CN(C)C(=O)C[C@]1(O)CCC[C@H](/C=C/C(C)(O)CCCCc2ccccc2)C1 (stereo in doubt; 15b),7,,
O=C([O-])C[C@@H]1CCC[C@H](CCC(O)CCCCc2ccccc2)C1.[Na+] (some centres undefined),2.6,,
O=C([O-])/C=C1\CCC[C@H](/C=C\C(O)CCCCc2ccccc2)C1.[Na+] (some centres undefined),1.3,,
CN(C)OC(=O)/C=C1/CCC[C@H](/C=C/C(O)CCCCc2ccccc2)C1 (some centres undefined),7,,

# The next lines start with results.
IC50 [1] [µM],Compound,pKB [2],pKB [3]
> 10,CCCCCCCCC(O)/C=C/[C@H]1CCC[C@@](O)(CC(=O)[O-])C1.[Na+] (stereo in doubt; 4a),,
4,CCCCCCCCC(O)/C=C/[C@H]1CCC[C@](O)(CC(=O)[O-])C1.[Na+] (stereo in doubt; 4c),,
0.08,CN(C)OC(=O)C[C@@]1(O)CCC[C@H](/C=C/C(O)CCCCc2ccccc2)C1 (some centres undefined),6.91,
> 10,CCCCCC(O)/C=C/[C@H]1CCC[C@@](O)(CC(=O)[O-])C1.[Na+] (stereo in doubt; 2a),,
> 10,O=C([O-])C[C@@]1(O)CCC[C@H](/C=C/C(O)CCCCc2ccccc2)C1.[Na+] (stereo in doubt; 3c),,
0.8,O=C([O-])C[C@]1(O)CCC[C@H](/C=C/C(O)CCCCc2ccccc2)C1.[Na+] (stereo in doubt; 3b),6.57,
> 10,CCCCCC(O)/C=C/[C@H]1CCC[C@](O)(CC(=O)[O-])C1.[Na+] (stereo in doubt; 2c),,
10,CCCCCC(O)/C=C/[C@H]1CCC[C@](O)(CC(=O)[O-])C1.[Na+] (stereo in doubt; 2d),,5.25
6.5,CN(C)C(=O)C[C@]1(O)CCC[C@H](/C=C/C(F)CCCCc2ccccc2)C1 (stereo in doubt; 16b),,
> 10,CN(C)OC(=O)C[C@]1(O)CCC[C@H](/C=C/C(O)CCCCc2ccccc2)C1 (some centres undefined),,
> 10,O=C([O-])C[C@]1(O)CCC[C@H](/C=C/C(=O)CCCCc2ccccc2)C1.[Na+],,
8,CCCCCC(O)/C=C/[C@H]1CCC[C@@](O)(CC(=O)[O-])C1.[Na+] (stereo in doubt; 2b),5.1,
> 10,O=C([O-])C[C@]1(O)CCC[C@H](/C=C/C(O)CCCCc2ccccc2)C1.[Na+] (stereo in doubt; 3a),,
0.9,CCCCCCCCC(O)/C=C/[C@H]1CCC[C@@](O)(CC(=O)[O-])C1.[Na+] (stereo in doubt; 4b),,6.42
1.5,O=C([O-])C[C@@]1(O)CCC[C@H](/C=C/C(O)CCCCc2ccccc2)C1.[Na+] (stereo in doubt; 3d),6.31,
2.5,CCCCCCCCC(O)/C=C/[C@H]1CCC[C@](O)(CC(=O)[O-])C1.[Na+] (stereo in doubt; 4d),,
